One data set deals with B16. In words: Growth inhibition of mouse B16 cells after 48 hrs. The format is functional, cell-based. The note with it: B16, 48 h. Summed up:
(§1)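 DMEM with 10% fetal calf serum, monolayer culture. 5 × 10³ cells/well seeded and left 24 h at 37 °C, 5% CO₂, humidified. Exposed 48 h to increasing concentrations. Growth measured with Hoechst 33342 dye. IC₅₀ is the mean ± SD of three independent experiments, each in triplicate. Compounds tested as hydrochloride salts.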

Data set [1] is described as follows: Growth inhibition of human IPC227F cells after 48 hrs. In kind it is functional. Summed up: as §1
Data set [2] is described as follows: Biodistribution in liver of C57/BL6 mouse bearing B16 cells at 0.07 uM, iv. Particulars: read-out: Drug uptake. The format is ADME, organism-based, C57Bl/6. Summed up: (§2)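 ¹²⁵I-labelled compound given to C57Bl/6J mice with subcutaneous B16 melanoma. Organs and tissues sampled at 15 min, 30 min, 1 h, 3 h and 6 h post-injection. Radioactivity expressed as % injected dose per unit organ mass. Feces and urine collected over 72 h for elimination.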

For another data set, the system named is Mus musculus. In words: Drug metabolism in C57/BL6 mouse bearing B16 cells assessed as elimation in faeces and urine at 0.07 uM, iv after 72 hrs. Particulars: in vivo. In kind it is ADME, organism-based, C57Bl/6. Summed up:
as §2

Data set [3] can be described thus: Biodistribution in lung of C57/BL6 mouse bearing B16 cells at 0.07 uM, iv. The format is ADME, organism-based, C57Bl/6. Particulars: read-out: Drug uptake. Summed up:
as §2

Data set [4] is described as follows: Ratio of biodistribution in tumor to blood in C57/BL6 mouse bearing mouse B16 cells. In kind it is ADME, organism-based, C57Bl/6.
The nature of data set [5]: Biodistribution in tumor of C57/BL6 mouse bearing B16 cells assessed as remaining drug level at 0.07 uM, iv after 6 hrs. Particulars: read-out: Drug uptake. In kind it is ADME, organism-based, C57Bl/6, Neoplasm. Summed up: as §2
Data set [6] can be described thus: Biodistribution in tumor of C57/BL6 mouse bearing B16 cells assessed as remaining drug level at 0.07 uM, iv after 3 hrs. The format is ADME, organism-based, C57Bl/6, Neoplasm. The note with it: read-out: Drug uptake. Summed up:
as §2

Data set [7] can be described thus: Biodistribution in kidney of C57/BL6 mouse bearing B16 cells at 0.07 uM, iv. In kind it is ADME, organism-based, C57Bl/6. Particulars: read-out: Drug uptake. Summed up:
as §2

A short description of data set [8]: Biodistribution in tumor of C57/BL6 mouse bearing B16 cells at 0.07 uM, iv after 15 mins. Particulars: read-out: Drug uptake. In kind it is ADME, organism-based, C57Bl/6, Neoplasm. Summed up:
as §2

As a reminder, the pIC50 is the negative decadic logarithm of the IC50, by convention in mol/L. What is called Kp is the ratio of the level in a tissue or fluid to that in plasma or blood.

pIC50: −log10 of the molar value. Residues, ends and D or L forms follow the SMILES beside them. *: point of attachment. Cbz = O=C(OCc1ccccc1)* Bounds are passed on as bounds.

For `CCN(CC)CCNC(=O)c1ccc(C(=O)N[C@@H](CC(C)C)C(=O)N[C@@H](CC(C)C)C(=O)N[C@H](C=O)CC(C)C)c(NNN2CCCC2)c1`, the pIC50 in the data set with B16 was 6.28; in data set [1], 5.73.
With `CCN(CC)CCNC(=O)c1ccc(C(=O)N[C@@H](CC(C)C)C(=O)N[C@@H](CC(C)C)C(=O)N[C@H](C=O)CC(C)C)c(/N=N/N2CCCC2)c1`, the negative logarithm of the IC50 (pIC50) in the data set with B16 was 7.70; in data set [1], 6.74.
With `CCN(CC)CCNC(=O)c1ccc(C(=O)N[C@@H](CC(C)C)C(=O)N[C@@H](CC(C)C)C(=O)N[C@H](C=O)CC(C)C)cc1`, the pIC50 in the data set with B16 is 5.89; in data set [1], 6.19. Also, the tissue uptake at 0.07 µM in data set [2] worked out at 5.95 %ID/g.
Take `CCN(CC)CCNC(=O)c1ccc(C(=O)N[C@@H](CC(C)C)C(=O)N[C@@H](CC(C)C)C(=O)N[C@H](C=O)CC(C)C)c([125I])c1.Cl`: the Activity in the data set on Mus musculus came to 87%. In addition, the tissue uptake at 0.07 µM turned out to be 16.3 %ID/g in [3], 4.9 %ID/g in data set [7] and 8.9 %ID/g in [2]. Further, in [4], the Kp was no less than 1. The tissue uptake at 6 h, 0.07 µM in data set [5] came out at 1.2 %ID/g. The tissue uptake at 3 h, 0.07 µM in data set [6] amounted to 1.2 %ID/g. Besides, the tissue uptake at 0.25 h, 0.07 µM in data set [8] stood at 2.7 %ID/g.
For the compound `CCN(CC)CCNC(=O)c1ccc(C(=O)N[C@@H](CC(C)C)C(=O)N[C@@H](CC(C)C)C(=O)N[C@H](C=O)CC(C)C)c(I)c1`, the figures for the pIC50 (in the data set with B16; in data set [1]) were 5.75 and 5.45, respectively.
For the compound `CC(C)C[C@@H](C=O)NC(=O)[C@H](CC(C)C)NC(=O)[C@H](CC(C)C)NC(=O)OCc1ccccc1` (Cbz-Leu-Leu-Leu-aldehyde), the negative logarithm of the IC50 (pIC50) in the data set on B16 is 7.38; in [1] it was 7.11.

Source of the values: ChEMBL document CHEMBL1141594, “Synthesis, radiosynthesis, and biological evaluation of new proteasome inhibitors in a tumor targeting approach” (J Med Chem, 2008).
